SENP6 inh – blocks the human protease SENP6; Q9GZR1; Recombinant SENP6 catalytic domain, aminoluciferin luminescence; inhibition, % at 10 µM; actives 1.8% (n = 330,000); AID 2599;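 active = inhibition above about 50% at the single tested dose, limit read from the data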;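 note: plate controls were DMSO wells with enzyme for no effect and DMSO wells lacking enzyme for full effect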
SENP1 FRET inh – SENP1 (human) catalytic domain inhibition | Q9P0U3 | recombinant SENP1 catalytic domain, CyPet-SUMO1-YPet FRET cleavage | inhibition, % at 10 µM | actives 0.21% (n = 360,000);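 active = inhibition at least 30% at 10 µM, raw YFP signal under a set limit, fluorescence ratio 0.5 to 1.5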;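 note: 0% = enzyme with DMSO and 100% = no enzyme wells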
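Material – human SENP1 catalytic domain · Input – SENP1 enzyme, 20 pM final · Compound dosing – single concentration of 10 µM compound, 0.5% DMSO final · Timing – enzyme reaction for 50 min at room temperature, dark · Measured by – FRET fluorescence in CFP and YFP emission channels · Control set – no-enzyme wells low, DMSO-plus-enzyme wells high control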
SENP8 block-1 – inhibitors of human SENP8 protease | Q96LD8 | purified SENP8, Z-RLRGG-aminoluciferin cleavage, luminescence | inhibition, % at 10 µM | actives 1.2% (n = 330,000) | AID 2540; in the data active = inhibition above about 50%
Target sequence (Q96LD8 whole entry, looked up): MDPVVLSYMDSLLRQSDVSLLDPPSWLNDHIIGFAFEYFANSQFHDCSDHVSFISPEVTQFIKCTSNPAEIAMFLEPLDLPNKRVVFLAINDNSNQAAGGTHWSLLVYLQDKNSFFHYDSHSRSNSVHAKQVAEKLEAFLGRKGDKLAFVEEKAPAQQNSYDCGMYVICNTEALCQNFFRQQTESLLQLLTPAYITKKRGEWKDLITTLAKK
HSP90 inh – inhibitors of HSP90 luciferase refolding in rabbit reticulocyte lysate; AID 1789; luciferase refolding luminescence, 3 h; actives 0.91% (n = 290,000); inhibition, % at 5.6 µM;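 active = inhibition above the screen-wide mean plus 3 SD, computed separately per campaign, cut at about 16% in these data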;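 note: 0% = DMSO wells and 100% = 60 µM geldanamycin wells; inhibitors lower the luminescence because luciferase stays unfolded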
SENP8 block-2 – SENP8 (human) protease inhibition. Q96LD8. recombinant SENP8, Nedd8 substrate fluorescence. inhibition, % at 20 µM. actives 0.64% (n = 360,000). AID 602440; in the data active = inhibition mostly above about 40%, no sharp cut-off; inactive = mostly below about 27%
SENP7 inh – blocks the human protease SENP7 | Q9BQF6 | recombinant SENP7, Z-RLRGG-aminoluciferin luminescence, 40 min | inhibition, % at 5 µM | actives 1.5% (n = 330,000);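 active = inhibition above about 50% at the single test dose, limit read from the data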;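 note: plate controls were DMSO with enzyme for no effect and no enzyme buffer wells for full effect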
Target sequence (Q9BQF6 706-1050 limits assumed): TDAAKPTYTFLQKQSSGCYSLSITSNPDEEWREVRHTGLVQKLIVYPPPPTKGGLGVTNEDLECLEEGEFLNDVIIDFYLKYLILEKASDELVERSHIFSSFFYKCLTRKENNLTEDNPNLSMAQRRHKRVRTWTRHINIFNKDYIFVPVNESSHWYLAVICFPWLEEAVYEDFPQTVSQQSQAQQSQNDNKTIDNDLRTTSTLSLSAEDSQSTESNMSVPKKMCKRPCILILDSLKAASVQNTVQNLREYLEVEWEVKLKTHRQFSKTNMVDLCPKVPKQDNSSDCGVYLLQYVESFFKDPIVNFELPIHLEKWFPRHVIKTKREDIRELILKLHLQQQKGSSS
* = called active by the depositor; i = inactive; x = no result shown. This is a sample that favours compounds with a hit; in the whole collection about 2.9% have one here.

SMILES | SENP6 inh | SENP1 FRET inh | SENP8 block-1 | HSP90 inh | SENP8 block-2 | SENP7 inh
Oc1ccc(/C=N/Nc2ccc(Cl)nn2)c(O)c1O | 20 | 5 | 5 | 2 | 49* | 4
O=C(NCCc1ccc(Cl)cc1)c1cc(S(=O)(=O)N2CCCCC2)c[nH]1 | -3 | 1 | -3 | 38* | 9 | 18
CCn1c(SCC(=O)NC2CC2)nnc1-c1ccc(C)cc1 | -5 | 0 | 7 | -2 | -13 | -1
CC1=C(Nc2ccc(C(=O)O)cc2)C(=O)c2ccccc2C1=O | 16 | -1 | 2 | 15 | 27 | -1
CC(C)(C)c1ccc(C(=O)c2c[nH]c(C(=O)NCCc3ccccn3)c2)cc1 | -4 | 3 | -9 | 16* | 9 | -6
Cn1cccc1C(=O)C(=O)Nc1ccccc1C(F)(F)F | -6 | 2 | -16 | -1 | 11 | -12
Cc1ccc([C@@H]2CC(=O)[C@@H]3CN(S(=O)(=O)c4ccccc4C)[C@H](c4ccc(Cl)cc4)C[C@@H]3N2S(=O)(=O)c2ccc(C)cc2)cc1 | x | -2 | x | x | 7 | x
C[C@H](CO)N1C[C@H](C)[C@@H](CN(C)S(=O)(=O)c2cccs2)Oc2ccc(NS(=O)(=O)c3ccccc3)cc2C1=O | -11 | 1 | 3 | x | 10 | -3
COc1ccc(/C=N\n2nnc3ccccc32)cc1 | 97* | 2 | 94* | 29* | -6 | 90*
O=C(Nc1ccc([N+](=O)[O-])cc1)C(=O)Nc1cccc(C(=O)O)c1 | 99* | 1 | 97* | 78* | 5 | 99*
COCCN1C(=O)/C(=C/c2ccc(N3CCCC3)cc2)SC1=S | 0 | 16 | 5 | 0 | 44* | 9
Cc1cc(C(=O)NNC(=O)c2sccc2C)c(C)o1 | -4 | 1 | -4 | x | 6 | 13
COc1ccc(CCNCc2ccccc2N2CCCC2)cc1 | 8 | 1 | 7 | 4 | 9 | 2
CC(C)c1ccc(S(=O)(=O)/N=C2\C=C(NS(=O)(=O)c3ccccc3)C(=O)c3ccccc32)cc1 | x | 3 | x | 0 | 62* | x
Cc1ccc(C(=O)N/N=C/c2ccc3c(c2)OCO3)o1 | 61* | -2 | 36 | -3 | -125 | 59*
COCCN1C(=O)Cc2c1nc(N)c1c(N)nc(N3CCN(c4ccc(F)cc4)CC3)c(C#N)c21 | -2 | -23 | -3 | 3 | -453 | 12
CCOC(=O)N1N=C(c2ccccc2)CC1(O)C(F)(F)F (centres undefined) | -6 | 1 | -16 | -1 | 7 | 11
CCCCCNc1nc(-c2ccccc2)cs1 | 64* | x | 32 | 5 | x | 10
CC(=O)N1CCN(C2=NC(=O)/C(=C/c3ccc(OS(=O)(=O)c4ccccc4)cc3)S2)CC1 | 7 | 1 | 0 | 4 | -20 | -7
O=S(=O)(c1ccccc1)n1ccc(-c2cnc(-c3ccccc3)s2)n1 | 0 | -3 | -9 | -3 | -300 | -5
COc1ccc(C(=O)/C=C/c2ccc(N3CCCCC3)c([N+](=O)[O-])c2)c(OC)c1 | x | 1 | x | 0 | 41* | x
O=C1C(Cl)=C(N2CCN(c3ccccc3[N+](=O)[O-])CC2)C(=O)c2ccccc21 | x | 4 | x | -1 | 61* | x
O=C(c1ccco1)N1CCN(c2ccc([N+](=O)[O-])cn2)CC1 | -5 | -2 | -1 | 1 | 10 | -2
Oc1cccc2ccc(/C=C/c3cccs3)nc12 | 96* | 0 | 88* | 0 | -54 | 95*
CN(C(=O)c1cccc(NC(=O)Cc2ccc(NC(=O)C3CCN(C(=O)C4CCC4)CC3)cc2)c1)C1CCC1 | x | 0 | x | x | 2 | x
SMILES | SENP6 inh | SENP1 FRET inh | SENP8 block-1 | HSP90 inh | SENP8 block-2 | SENP7 inh
CN1C(=O)/C(=C/c2ccc(-c3ccccc3[N+](=O)[O-])o2)SC1=Nc1ccc(Cl)c(C(=O)O)c1 | x | 3 | x | 4 | 42* | x
COc1ccccc1CNC(=O)COC(=O)CCN1C(=O)C2CC=CCC2C1=O (centres undefined) | x | 2 | x | x | 4 | x
CN1/C(=C/C(=O)c2nc(S(C)(=O)=O)ncc2Cl)C(C)(C)c2ccccc21 | -10 | 42* | 5 | 1 | 25 | 7
Cc1cc(/C=C2/NC(=O)N(c3ccccc3)C2=O)c(C)n1-c1cccnc1 | -11 | -11 | 4 | 6 | -294 | 0
CC1=NN(C(C#N)c2ccccc2O)C(C)(C)C1 (centres undefined) | 9 | 1 | -7 | 5 | 43* | 2
Nc1nnnn1/N=C/c1cc(Cl)cc(Cl)c1OCc1ccc(Cl)cc1Cl | -4 | 53* | -1 | -3 | -53 | -7
O=[N+]([O-])c1ccc(/C=N/N=C/c2ccc([N+](=O)[O-])o2)o1 | x | -30 | x | 1 | 37 | x
CC1OC2CC(=O)OC2C2=C1C(=O)c1c(O)cccc1C2=O (centres undefined) | x | 5 | x | x | 99* | x
Cc1nnc(N/N=C\c2ccc(-c3cccc(C(=O)O)c3)o2)n1N | 52* | -9 | 25 | 7 | -360 | 5
CCCOc1ncnc2c1[nH]c1ccc(OC)cc12 | 77* | 1 | 63* | 3 | -396 | 81*
COC(=O)C1=NN(C(=O)c2cccc(Br)c2)C(O)(c2ccc(Cl)cc2)C1 (centres undefined) | -5 | 65* | 1 | -3 | 28 | 1
Cc1ccc(CSc2nnc(SCC(=O)N/N=C/c3ccccc3OCC(=O)O)s2)cc1 | 88* | -2 | 60* | -7 | 18 | 22
Cc1c(C(=O)Nc2ccccc2)cnn1-c1ccccc1 | 25 | 1 | 21 | x | 25 | 26
CC1(C)CN(C(Cc2ccccc2)C(N)=O)C1=O (centres undefined) | 3 | 0 | 7 | -2 | 16 | 6
O=C(CNC(=O)c1cccc(Br)c1)N/N=C/c1cc(Br)cc(Br)c1O | 13 | -24 | -5 | 1 | -299 | 0
COc1cc(CNCc2ccncc2)cc(Br)c1OCc1ccccc1F | -7 | 0 | 3 | 0 | 4 | 9
Cc1cccc2c(N=Nc3ccc(S(=O)(=O)Nc4ccc(Cl)cc4)cc3[N+](=O)[O-])c(O)[nH]c12 | -13 | 5 | 1 | 1 | 40* | -2
O=C(N/N=C/c1ccc(-c2ccccc2Cl)o1)c1ccccc1 | 4 | -2 | 0 | 4 | -312 | 0
O=C(N=Nc1ccc(NOC(=O)c2ccccc2Br)cc1)c1ccccc1O | 91* | x | 86* | 1 | x | 63*
Cc1cc(C)n(-c2ccc(C(=O)N3CCN(c4ccccn4)CC3)cc2)n1 | -17 | 2 | -6 | x | -3 | -6
OC(c1ccc(F)c(F)c1)c1nc(-c2ccc(F)c(Cl)c2)cs1 (centres undefined) | x | 2 | x | x | 9 | x
COCCn1c(C)cc(C(=O)CSc2nnc3ccccn23)c1C | 47 | 2 | 33 | 50* | 13 | 39
N#C/C(=N\Nc1ccccc1Cl)C(=O)c1ccccc1 | 21 | 3 | -6 | 1 | 37 | 1
Brc1cc2c(cc1C1Nc3ccccc3C3C=CCC31)OCO2 (centres undefined) | -16 | 16 | -7 | -3 | 40* | -7
CC1CCCCC1NC(=O)COC(=O)COc1ccccc1Cl (centres undefined) | -8 | 4 | 1 | 3 | 5 | 4
